We go through 37 sequences from the array DNA melting data of Ke et al. (doi:10.1101/2024.01.08.574731).

Series [1] can be described thus: melting temperature; fluorescence melt of hairpins on a sequencing array, two-state fit, raised by 9.35 °C to match UV melts. As to conditions: sodium 0.088 M. A digest of the protocol:
(§1)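 To match UV melts, fitted temperatures were raised by 9.35 °C. These fits were bootstrapped two-state models that gave melting temperature and folding enthalpy, combined by inverse variance over four replicates. The input was normalised Cy3 fluorescence of library hairpins with annealed Cy3 and quencher oligos on a sequenced MiSeq flow cell, imaged in 50 mM Na-HEPES pH 8.0, 25 mM NaCl in 2.5 °C steps up to 60 °C.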

The nature of series [2]: folding enthalpy; higher = less favourable; fluorescence melt of hairpins on a sequencing array, two-state fit. As to conditions: sodium 0.088 M. A digest of the protocol:
as §1

With GAGCAAGAAATTGCTC ((((((....)))))), in series [1], the Tm came to 54.8 °C. In series [2], the folding enthalpy is -29.8 kcal/mol.

For GAGCAAGGAAACTTGCTC (((((((....))))))), the Tm in series [1] is 63.8 °C. For the same sequence, the folding enthalpy in series [2] was -40.4 kcal/mol.

Consider GAGCAAGGAAACTTGTTC ((.((((....)))).)), for which the Tm in series [1] turned out to be 36.2 °C. For the same sequence, the folding enthalpy in series [2] was -26.1 kcal/mol.

For GAGCACGAAAGTGACCTC ((((((....)))..))), in series [1], the Tm turned out to be 39.6 °C. Further, in series [2], the folding enthalpy is -15.1 kcal/mol.

In the case of GAGCACGAAAGTGCCCTC ((((((....)))..))), the Tm in series [1] was found to be 44.3 °C. Further, the folding enthalpy in series [2] was -9.48 kcal/mol.

Take GAGCACGAAAGTGGCTC ((((((....))).))): in series [1], the Tm is 56.5 °C. In addition, in series [2], the folding enthalpy is -24.2 kcal/mol.

In the case of GAGCACGAAAGTGTCCTC ((((((....)))..))), in series [1], the Tm is 35.2 °C. In addition, the folding enthalpy in series [2] is -12.9 kcal/mol.

As to GAGCACGGAAACATGCTC (((((.(....).))))), the Tm in series [1] came out at 45.4 °C. Further, the folding enthalpy in series [2] is -35 kcal/mol.

In the case of GAGCACGGAAACGCGCTC ((((.((....)).)))), the Tm in series [1] stood at 55.3 °C. Moreover, the folding enthalpy in series [2] was -42.9 kcal/mol.

For GAGCAGGGAAACCCGCTC ((((.((....)).)))), the Tm in series [1] is 51.4 °C. Further, in series [2], the folding enthalpy is -34.2 kcal/mol.

As for GAGCAGGGAAACTTGCTC (((((.(....).))))), in series [1], the Tm worked out at 49 °C. For the same sequence, in series [2], the folding enthalpy is -32.1 kcal/mol.

In the case of GAGCATGGAAACACGCTC ((((.((....)).)))), the Tm in series [1] worked out at 44 °C. In series [2], the folding enthalpy was -35.6 kcal/mol.

For the sequence GAGCCACGAAAGTGTCTC (((.(((....))).))), in series [1], the Tm stood at 50 °C. Moreover, the folding enthalpy in series [2] was -29 kcal/mol.

As to GAGCCAGGAAACTGGTTC ((.((((....)))).)), in series [1], the Tm turned out to be 49.4 °C. In series [2], the folding enthalpy was -29.9 kcal/mol.

Regarding GAGCCCGAAAGGGGACTC ((((((....)))..))), the Tm in series [1] was determined as 47.8 °C. For the same sequence, the folding enthalpy in series [2] was -18.9 kcal/mol.

Turning to GAGCCCGAAAGGGGCCTC ((((((....)))..))), the Tm in series [1] came out at 49.9 °C. Besides, in series [2], the folding enthalpy was -13.5 kcal/mol.

For GAGCCCGAAAGGGTGCTC ((((((....)))..))), in series [1], the Tm came out at 52.1 °C. Further, the folding enthalpy in series [2] was -18.6 kcal/mol.

GAGCCCGGAAACAGGCTC (((((.(....).))))): the Tm in series [1] was 51.5 °C. The folding enthalpy in series [2] was -39.4 kcal/mol.

In the case of GAGCCGGGAAACCGGCCC (.(((((....))))).), the Tm in series [1] was 48.2 °C. Moreover, the folding enthalpy in series [2] is -9.15 kcal/mol.

GAGCCTGGAAACGGGCTC (((((.(....).))))): the Tm in series [1] came out at 58.9 °C. The folding enthalpy in series [2] is -47.8 kcal/mol.

As for GAGCGACGAAAGTCCCTC (((.(((....))).))), the Tm in series [1] was 43.6 °C. Further, the folding enthalpy in series [2] was -16.1 kcal/mol.

On to GAGCGACGAAAGTCCTC (((.(((....)))))), for which the Tm in series [1] is 48.3 °C. In series [2], the folding enthalpy was -17.1 kcal/mol.

On to GAGCGAGGAAACTCACTC (((.(((....))).))), for which, in series [1], the Tm came to 42.1 °C. In addition, in series [2], the folding enthalpy was -31 kcal/mol.

Take GAGCGCGAAAGCGGCCTC ((((((....)))..))): the Tm in series [1] turned out to be 51.1 °C. Moreover, the folding enthalpy in series [2] is -11.7 kcal/mol.

With GAGCGCGAAAGCGTCTC ((((((....))).))), the Tm in series [1] turned out to be 61.5 °C. Besides, the folding enthalpy in series [2] was -21.2 kcal/mol.

Turning to GAGCGCGCGAAAGCGCTC (((..(((....)))))), in series [1], the Tm was determined as 64.6 °C. Further, the folding enthalpy in series [2] was -12.4 kcal/mol.

On to GAGCGCGGAAACGCGCCC (.(((((....))))).), for which the Tm in series [1] was 59.7 °C. For the same sequence, the folding enthalpy in series [2] was -5.64 kcal/mol.

With GAGCGGAAACGCTC (((((....))))), the Tm in series [1] came out at 69.1 °C. In addition, the folding enthalpy in series [2] is -27.4 kcal/mol.

As for GAGCGGCCGAAAGGCCTC (((..(((....)))))), in series [1], the Tm turned out to be 28 °C. The folding enthalpy in series [2] is -6.54 kcal/mol.

Regarding GAGCGGGGAAACCCGCCC (.(((((....))))).), the Tm in series [1] worked out at 45.1 °C. The folding enthalpy in series [2] is -8.26 kcal/mol.

In the case of GAGCGTGGAAACACGCCC (.(((((....))))).), the Tm in series [1] came to 47.9 °C. For the same sequence, the folding enthalpy in series [2] was -7.9 kcal/mol.

For GAGCGTGGAAACGCGCTC (((((.(....).))))), in series [1], the Tm was 66.7 °C. For the same sequence, in series [2], the folding enthalpy was -21.7 kcal/mol.

On to GAGCTACGAAAGTACTC (((.(((....)))))), for which the Tm in series [1] was determined as 39.1 °C. Further, in series [2], the folding enthalpy is -21.3 kcal/mol.

For GAGCTAGAAATAGCTC ((((((....)))))), the Tm in series [1] worked out at 53.4 °C. For the same sequence, the folding enthalpy in series [2] was -33.6 kcal/mol.

With GAGCTAGCGAAAGCTCTC (((..(((....)))))), the Tm in series [1] came to 45.3 °C. In addition, the folding enthalpy in series [2] was -17 kcal/mol.

On to GAGCTCCGAAAGGACTC (((.(((....)))))), for which the Tm in series [1] came to 47.4 °C. In series [2], the folding enthalpy is -23.6 kcal/mol.

Turning to GAGCTCGGAAACGAACCC (.(.(((....))).).), in series [1], the Tm stood at 19.5 °C. Besides, the folding enthalpy in series [2] is -4.42 kcal/mol.
